Assay [1] concerns the target T1, 5-hydroxytryptamine receptor 1A (Homo sapiens) (UniProt P08908).
T1 sequence (whole entry): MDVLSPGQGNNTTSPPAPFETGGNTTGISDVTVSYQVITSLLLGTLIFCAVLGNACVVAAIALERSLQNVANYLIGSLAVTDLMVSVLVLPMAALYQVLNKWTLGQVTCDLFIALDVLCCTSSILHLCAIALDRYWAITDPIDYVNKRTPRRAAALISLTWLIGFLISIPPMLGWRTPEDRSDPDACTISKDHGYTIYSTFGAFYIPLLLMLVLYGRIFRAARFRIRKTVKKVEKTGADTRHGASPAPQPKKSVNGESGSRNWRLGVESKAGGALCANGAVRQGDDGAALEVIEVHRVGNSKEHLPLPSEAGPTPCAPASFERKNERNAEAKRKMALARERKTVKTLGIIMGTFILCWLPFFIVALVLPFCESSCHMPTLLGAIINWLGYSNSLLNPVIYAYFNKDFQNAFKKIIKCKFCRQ
Nature of the assay: Agonist activity at human cloned 5HT1A receptor expressed in HeLa cell membrane assessed as stimulation of [35S]GTPgammaS binding relative to 5-hydroxytryptamine. Type of assay: functional, cell membranes. In a few lines: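 Activation measured as [35S]GTPγS binding in membranes from HeLa cells expressing cloned human 5-HT1A receptor. pD2 is the negative log of agonist concentration giving 50% of maximal stimulation, from two to three experiments agreeing within 20%. Efficacy is given relative to 5-HT.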

The target in assay [2] is T1, 5-hydroxytryptamine receptor 1A (Homo sapiens). Nature of the assay: Agonist activity at human cloned 5HT1A receptor expressed in human HeLa cell membrane assessed as stimulation of [35S]GTPgammaS binding. Format: functional, cell membranes. Put shortly:
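Membranes from HeLa cells expressing cloned human 5-HT1A receptor; agonist-stimulated [35S]GTPγS binding measured. pD2 is the negative log of the agonist concentration giving 50% of maximal [35S]GTPγS binding stimulation; values from two to three experiments.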

Assay [3] addresses T2, Alpha-1B adrenergic receptor (Rattus norvegicus) (UniProt P15823).
T2 sequence (whole entry): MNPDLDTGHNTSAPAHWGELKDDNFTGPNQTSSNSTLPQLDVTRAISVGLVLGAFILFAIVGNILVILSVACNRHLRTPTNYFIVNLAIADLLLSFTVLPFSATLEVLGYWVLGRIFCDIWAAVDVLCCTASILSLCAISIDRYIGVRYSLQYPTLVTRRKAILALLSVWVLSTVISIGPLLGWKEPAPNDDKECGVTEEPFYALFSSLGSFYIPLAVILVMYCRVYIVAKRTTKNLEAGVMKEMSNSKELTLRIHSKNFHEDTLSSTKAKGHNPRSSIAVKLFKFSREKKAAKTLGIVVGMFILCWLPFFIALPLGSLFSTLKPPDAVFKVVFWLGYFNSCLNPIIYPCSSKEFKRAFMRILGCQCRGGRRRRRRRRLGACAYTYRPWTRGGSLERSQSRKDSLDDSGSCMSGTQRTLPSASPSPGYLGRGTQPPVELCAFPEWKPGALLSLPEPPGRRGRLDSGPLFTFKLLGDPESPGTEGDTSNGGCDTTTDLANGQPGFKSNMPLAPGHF
Nature of the assay: Antagonist activity at alpha1B adrenoceptor in Wistar rat spleen assessed as inhibition of (-)-phenylephrine-induced contraction after 30 mins. Type of assay: functional, tissue-based.

A further assay concerns PC-3. Nature of the assay: Cytotoxicity against human PC3 cells after 48 hrs by SRB assay. Conditions: PC-3, 48 h; for CC50: read-out: LC50 (the source's name). Type of assay: functional. Put shortly: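 PC-3 human prostate cancer cells. Growth measured by sulforhodamine B staining following the NCI protocol. […] Values are means of quadruplicate determinations ± standard error (n = 5).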

The target of assay [4] is T3, Alpha-1D adrenergic receptor (Rattus norvegicus) (UniProt P23944).
T3 sequence (whole entry): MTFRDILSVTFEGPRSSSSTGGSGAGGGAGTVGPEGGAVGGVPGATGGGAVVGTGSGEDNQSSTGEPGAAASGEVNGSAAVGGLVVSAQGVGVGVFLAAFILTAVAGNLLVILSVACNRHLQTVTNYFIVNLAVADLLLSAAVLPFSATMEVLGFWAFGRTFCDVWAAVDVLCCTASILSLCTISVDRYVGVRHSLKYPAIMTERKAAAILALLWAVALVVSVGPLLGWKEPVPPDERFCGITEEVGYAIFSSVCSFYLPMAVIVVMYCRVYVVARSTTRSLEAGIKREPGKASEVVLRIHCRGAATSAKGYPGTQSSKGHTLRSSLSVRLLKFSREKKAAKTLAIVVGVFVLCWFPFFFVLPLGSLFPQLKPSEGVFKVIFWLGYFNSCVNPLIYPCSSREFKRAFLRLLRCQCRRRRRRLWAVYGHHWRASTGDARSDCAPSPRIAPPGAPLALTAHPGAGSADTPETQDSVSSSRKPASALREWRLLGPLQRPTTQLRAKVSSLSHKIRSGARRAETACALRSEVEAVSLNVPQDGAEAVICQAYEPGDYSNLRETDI
Nature of the assay: Antagonist activity at Alpha-1D adrenoceptor in Wistar rat thoracic aorta assessed as inhibition of (-)-noradrenaline-induced contraction after 30 mins. Format: functional, tissue-based.

Assay [5] has as its target T4, Alpha-1A adrenergic receptor (Rattus norvegicus) (UniProt P43140).
T4 sequence (whole entry): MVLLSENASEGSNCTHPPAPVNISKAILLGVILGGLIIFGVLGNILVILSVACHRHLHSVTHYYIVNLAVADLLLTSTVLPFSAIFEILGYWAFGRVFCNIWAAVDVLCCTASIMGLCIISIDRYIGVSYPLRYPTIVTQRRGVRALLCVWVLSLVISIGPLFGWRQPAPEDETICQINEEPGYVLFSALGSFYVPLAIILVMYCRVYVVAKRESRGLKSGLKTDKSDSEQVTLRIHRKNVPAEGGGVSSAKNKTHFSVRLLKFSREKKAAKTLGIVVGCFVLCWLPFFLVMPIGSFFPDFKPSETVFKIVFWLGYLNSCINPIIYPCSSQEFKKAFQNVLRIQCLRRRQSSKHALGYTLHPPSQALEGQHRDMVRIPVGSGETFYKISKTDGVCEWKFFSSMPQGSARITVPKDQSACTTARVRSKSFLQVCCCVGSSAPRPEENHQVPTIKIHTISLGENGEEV
The assay can be described thus: Antagonist activity at alpha1A adrenoceptor in Wistar rat prostatic vas deferens assessed as inhibition of (-)-noradrenaline-induced contraction after 30 mins. Type of assay: functional, tissue-based.

For assay [6], the target named is T5, Alpha-1B adrenergic receptor (Homo sapiens, UniProt P35368).
T5 sequence (P35368 whole entry): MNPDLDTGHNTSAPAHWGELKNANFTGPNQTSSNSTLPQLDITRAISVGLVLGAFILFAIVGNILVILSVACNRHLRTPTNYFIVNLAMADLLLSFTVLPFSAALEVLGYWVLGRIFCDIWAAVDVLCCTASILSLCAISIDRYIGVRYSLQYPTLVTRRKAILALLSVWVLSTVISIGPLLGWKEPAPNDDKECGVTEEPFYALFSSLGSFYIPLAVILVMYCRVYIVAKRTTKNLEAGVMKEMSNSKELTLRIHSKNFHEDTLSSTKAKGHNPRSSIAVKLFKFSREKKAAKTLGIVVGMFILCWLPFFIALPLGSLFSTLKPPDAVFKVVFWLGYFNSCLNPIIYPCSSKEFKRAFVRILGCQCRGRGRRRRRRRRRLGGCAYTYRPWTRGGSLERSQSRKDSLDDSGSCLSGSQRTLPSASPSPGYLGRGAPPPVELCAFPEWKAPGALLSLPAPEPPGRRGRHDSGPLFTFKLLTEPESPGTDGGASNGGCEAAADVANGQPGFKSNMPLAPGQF
The assay can be described thus: Displacement of [3H]prazosin from human cloned Alpha-1B adrenoceptor expressed in CHO cells. Format: cell-based. In a few lines: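 [3H]prazosin binding to cloned human α1-adrenoceptor subtypes expressed in CHO cell membranes. Affinity reported as pKi for each subtype.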

A value given as a limit tells only on which side of the number the result lay.

Turning to `NCCc1c[nH]c2ccc(C(N)=O)cc12`, the %max in assay [1] was 96. In addition, the pD2 in assay [2] was determined as 8.45.

In the case of `COc1ccccc1N1CCN(CCN2C(=O)CC3(CCCC3)CC2=O)CC1`, the %max in assay [1] came out at 26. The pKb in assay [3] came to 7.48. Besides, the pD2 in assay [2] was 9.27.

Regarding `COc1cccc(OC)c1OCCNCC1COc2ccccc2O1` (configuration not stated), the negative logarithm of the Kb (pKb) in assay [3] was found to be 8.16; in assay [4] it was 8.8; in assay [5] it was 9.51. In the assay on PC-3, this molecule displayed a GI50 of 64.6 µM. For the same molecule, in the assay on PC-3, total growth inhibition (TGI) required 199 µM. Also, in the assay on PC-3, the CC50 is > 200 µM.

`CCCN(CCC)C1CCc2cccc(O)c2C1` (configuration not stated) [8-OH-DPAT]: in assay [1], the %max turned out to be 100. Besides, the inhibition constant Ki in assay [6] was > 1 µM.

With `NCCc1c[nH]c2ccc(O)cc12`, the pD2 in assay [2] was found to be 7.3.

In the case of `COc1cc2nc(N3CCN(C(=O)C4COc5ccccc5O4)CC3)nc(N)c2cc1OC` (configuration not stated) [DOXAZOSIN], in the assay with PC-3, it took 26.9 µM to inhibit growth by half (GI50), the total growth inhibition concentration (TGI) came to 49 µM and the CC50 came to 75.8 µM.

The values are drawn from ChEMBL document CHEMBL1140161, “Structure-activity relationships in 1,4-benzodioxan-related compounds. 9. From 1,4-benzodioxane to 1,4-dioxane ring as a promising template of novel alpha1D-adrenoreceptor antagonists, 5-HT1A full agonists, and cytotoxic agents” (J Med Chem, 2008).
